The subject of data set [1] is CD4+ve Th. Put plainly: Cytotoxicity against human CD4+ve Th cells upto 100 uM incubated for 3 hrs by annexin/PI staining based flow cytometry. It counts as toxicity, cell-based. The procedure, abridged:
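Memory CD4+ T cells from healthy-donor PBMC (Ficoll, magnetic isolation, >95% purity), 20×10^4 cells exposed to compound at 5–500 μM for 3 h at 37 °C, 5% CO2; viability by annexin/propidium iodide flow cytometry.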
A general note: A flow cytometer gives signals particle by particle.

Data set [2] concerns CD4+ve Th. Put plainly: Inhibition of cell migration of CCL20-induced human CD4+ve Th cells expressing CCR6 at 50 uM incubated for 3 hrs by FACS analysis. It is filed as functional, cell-based. Summed up:
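Memory CD4+ T cells (20×10^4) in upper chamber of 5.0 μm transwell in IMDM with 0.5% BSA, preincubated with compound (0.5–50 μM) 15 min at 4 °C; 500 ng/ml CCL20 in lower chamber. After 3 h at 37 °C, migrated cells counted with counting beads by flow cytometry; migration index = CCL20-driven / medium-only migration; duplicate or triplicate.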

The target in data set [3] is T1, C-C chemokine receptor type 6 (Homo sapiens) (UniProt P51684).
T1 sequence (whole entry): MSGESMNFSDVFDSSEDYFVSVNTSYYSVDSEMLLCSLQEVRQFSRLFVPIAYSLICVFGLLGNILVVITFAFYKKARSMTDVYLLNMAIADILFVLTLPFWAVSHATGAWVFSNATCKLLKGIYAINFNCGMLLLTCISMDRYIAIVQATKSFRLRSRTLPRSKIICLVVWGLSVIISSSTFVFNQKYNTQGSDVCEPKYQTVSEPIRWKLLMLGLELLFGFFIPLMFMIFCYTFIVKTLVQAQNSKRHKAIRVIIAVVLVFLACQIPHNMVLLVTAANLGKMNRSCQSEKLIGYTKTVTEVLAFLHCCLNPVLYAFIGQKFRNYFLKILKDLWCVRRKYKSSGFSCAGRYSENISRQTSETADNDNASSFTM
Kind of data set: Agonist activity at CCR6 (unknown origin) transfected in HEK293T cells assessed as beta-arrestin-1 recruitment at 0.030 to 300 uM measured for 20 mins by NanoBiT assay. It is filed as functional, cell-based. The conditions noted are these: dose 0.03-300 µM. The procedure, abridged:
(§1)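 HEK293T cells (DMEM, 10% FBS) co-transfected with SmBiT C-tagged CCR6 or CCR5 and LgBiT N-tagged human β-arrestin-1 or miniGi; harvested 24 h later, loaded with coelenterazine h 15 min at 37 °C, 10^5 cells/well. Luminescence from recruitment induced by compound (30 nM–300 μM) read for 20 min; CCL20 (30 pM–300 nM) positive control.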

Data set [4] has as its target T1, C-C chemokine receptor type 6 (Homo sapiens). Kind of data set: Agonist activity at CCR6 (unknown origin) transfected in HEK293T cells assessed as mini-Gi recruitment at 0.030 to 300 uM measured for 20 mins by NanoBiT assay. The note with it: dose 0.03-300 µM. It counts as functional, cell-based. The procedure, abridged:
as §1

For data set [5] the target is unchanged. Put plainly: Antagonist activity at CCR6 (unknown origin) transfected in HEK293T cells assessed as CCL20-induced beta-arrestin-1 recruitment at 0.030 to 300 uM measured for 20 mins by NanoBiT assay. It counts as functional, cell-based. The conditions noted are these: filed as antagonist, dose 0.03-300 µM. The procedure, abridged:
(§2)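 NanoBiT complementation in co-transfected HEK293T cells (SmBiT-tagged CCR6 or CCR5, LgBiT-tagged β-arrestin-1 or miniGi), coelenterazine h 15 min at 37 °C. After compound exposure (30 nM–300 μM), cells were stimulated with CCL20 10 nM (CCR6) or CCL5 5 nM (CCR5) and inhibition of chemokine-induced recruitment was monitored by luminescence.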
(Recruitment of arrestin is a read-out of receptor activation apart from second messengers.)

For data set [6] the target is unchanged. Put plainly: Antagonist activity at CCR6 (unknown origin) transfected in HEK293T cells assessed as CCL20-induced mini-Gi recruitment at 0.030 to 300 uM measured for 20 mins by NanoBiT assay. It counts as functional, cell-based. The note with it: filed as antagonist, dose 0.03-300 µM. The procedure, abridged:
as §2

For data set [7], the target named is C-C chemokine receptor type 5 (Homo sapiens) (UniProt P51681). Kind of data set: Agonist activity at CCR5 (unknown origin) transfected in HEK293T cells assessed as beta-arrestin-1 recruitment at 0.030 to 300 uM measured for 20 mins by NanoBiT assay. It counts as functional, cell-based. The conditions noted are these: dose 0.03-300 µM. The procedure, abridged: as §1
Chain of C-C chemokine receptor type 5 (Homo sapiens) (P51681 whole entry, looked up): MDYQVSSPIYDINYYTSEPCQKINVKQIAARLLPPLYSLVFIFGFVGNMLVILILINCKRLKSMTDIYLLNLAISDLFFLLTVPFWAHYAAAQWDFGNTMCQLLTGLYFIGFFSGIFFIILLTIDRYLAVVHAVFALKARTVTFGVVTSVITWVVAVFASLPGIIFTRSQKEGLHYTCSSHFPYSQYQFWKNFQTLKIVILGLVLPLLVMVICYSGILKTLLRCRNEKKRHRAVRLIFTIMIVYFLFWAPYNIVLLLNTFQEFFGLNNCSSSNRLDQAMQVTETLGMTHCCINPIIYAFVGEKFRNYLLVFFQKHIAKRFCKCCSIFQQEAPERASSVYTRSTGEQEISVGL

The target is the same in data set [8]. Put plainly: Antagonist activity at CCR5 (unknown origin) transfected in HEK293T cells assessed as CCL5-induced beta-arrestin-1 recruitment at 0.030 to 300 uM measured for 20 mins by NanoBiT assay. The note with it: filed as antagonist, dose 0.03-300 µM. It counts as functional, cell-based. Summed up:
as §2

The test system of data set [9] is Mus musculus. Kind of data set: Anti-colitis activity against TNBS-induced colitis Swiss mouse model assessed as decrease in disease activity index at 1 mg/kg, sc bid for 3 days. It counts as functional, organism-based. The note with it: time 3.0 day. The procedure, abridged:
(§3)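 Female CD1 Swiss mice (7–12 weeks) skin-sensitized, then after 20 h fast given 5 mg TNBS in 50% ethanol intrarectally 6 days later. Compound 1 mg/kg or vehicle (1% DMSO in saline, 10 mL/kg) s.c. twice daily, 8 h apart, days 1–4; euthanized day 4. DAI from daily weight, stool, bleeding by blinded observers; macroscopic score; colon/lung MPO.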

For data set [10], the system named is Mus musculus. Put plainly: Anti-colitis activity against TNBS-induced colitis Swiss mouse model assessed as decrease in macroscopic injury at 1 mg/kg, sc bid for 3 days. The note with it: time 3.0 day. It counts as functional, organism-based. The procedure, abridged:
as §3

Data set [11] concerns Mus musculus. Put plainly: Anti-colitis activity against TNBS-induced colitis Swiss mouse model assessed as decrease in neutrophil infiltration by measuring MPO activity in colon at 1 mg/kg, sc bid for 3 days by absorbance based assay. It counts as functional, organism-based. The note with it: time 3.0 day. The procedure, abridged: as §3
In data set [12] the test system is Mus musculus. Kind of data set: Anti-inflammatory activity against zymosan-induced peritonitis mouse model assessed as decrease in neutrophil recruitment in peritoneal lavage at 1 mg/kg, sc administrated 1 hr prior to zymosan administration and measured after 4 hrs by PI staining based flow cytometry. It is filed as functional, organism-based. The note with it: time 5.0 hrs. Summed up: (§4)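 Mice fasted 2 h, then zymosan A 5 mg/mL in PBS (0.2 mL) i.p. Compound 1 mg/kg s.c. (vehicle 1% DMSO in saline, 10 mL/kg) 1 h before zymosan, or also 2 h after. Lavage at 4 h with 3 mL PBS, EDTA, heparin; centrifuged; supernatant protein by BCA (mg/mL); pellet MPO (mU/mL) or flow cytometry.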

Data set [13] concerns Mus musculus. Kind of data set: Anti-inflammatory activity against zymosan-induced peritonitis mouse model assessed as decrease in MPO activity in peritoneal lavage at 1 mg/kg, sc administrated 1 hr prior to zymosan administration and measured after 4 hrs by absorbance based assay. It is filed as functional, organism-based. The conditions noted are these: time 5.0 hrs. Summed up: as §4

Data set [14] relates to Mus musculus. Put plainly: Anti-inflammatory activity against zymosan-induced peritonitis mouse model assessed as decrease in total proteins in peritoneal lavage at 1 mg/kg, sc administrated 1 hr prior to zymosan administration and measured after 4 hrs by BCA assay. It is filed as functional, organism-based. The conditions noted are these: time 5.0 hrs. The procedure, abridged: as §4

Data set [15] concerns Mus musculus. Put plainly: Anti-inflammatory activity against zymosan-induced peritonitis mouse model assessed as decrease in total proteins in peritoneal lavage at 1 mg/kg, sc administrated 1 hr before and 2 hrs after zymosan administration and measured after 2 hrs by BCA assay. It counts as functional, organism-based. The note with it: time 5.0 hrs. The procedure, abridged:
as §4

The subject of data set [16] is Mus musculus. Kind of data set: Anti-inflammatory activity against zymosan-induced peritonitis mouse model assessed as decrease in MPO activity in peritoneal lavage at 1 mg/kg, sc administrated 1 hr before and 2 hrs after zymosan administration and measured after 2 hrs by absorbance based assay. It counts as functional, organism-based. The note with it: time 5.0 hrs. Summed up: as §4

The subject of data set [17] is Mus musculus. Kind of data set: Anti-colitis activity against TNBS-induced colitis Swiss mouse model assessed as decrease in neutrophil infiltration by measuring MPO activity in lung at 1 mg/kg, sc bid for 3 days by absorbance based assay. It is filed as functional, organism-based. The conditions noted are these: time 3.0 day. Summed up:
as §3

We go through three compounds from ChEMBL document CHEMBL5352413, “Discovery of small-molecules targeting the CCL20/CCR6 axis as first-in-class inhibitors for inflammatory bowel diseases” (Eur J Med Chem, 2022).

The structures appear in SMILES notation. The source made the active and inactive calls. The calls are words filed in the database; no cut-off is given here.

For the compound `C/C(=N\Nc1ccc2ccccc2n1)c1cccc(C(F)(F)F)c1`, the Activity entry in the data set on CD4+ve Th [1] is “Non-Toxic”.

Take `Cc1c(C(=O)Nc2ccc(C(F)(F)F)cc2)oc2ccccc12`: the inhibition result in the data set on CD4+ve Th [2] was “Active”. For the same compound, the outcome (in data set [3]; in data set [4]; in data set [7]; in the data set on Mus musculus [12]; in the data set with Mus musculus [13]; in the data set with Mus musculus [14]) was inactive. Moreover, the result (in data set [5]; in data set [6]; in data set [8]; in the data set with Mus musculus [9]; in the data set on Mus musculus [10]; with Mus musculus [11]) was Active. Further, the result in the data set on Mus musculus [15], in the data set on Mus musculus [16] and in the data set with Mus musculus [17] was Active. For the same compound, in the data set with CD4+ve Th [1], the Activity entry is listed as “Non-Toxic”.

As for `Cc1c(C(=O)Nc2cccc(F)c2)oc2ccccc12`, the Activity result in the data set with CD4+ve Th [1] is “Non-Toxic”.
